Screens as filed in PubChem BioAssay.
Compounds with a hit are over-represented: about 6% of the library has one in this group of screens.
cytoskel mod: cytoskeleton assembly modification; HUVEC TNFa F-actin phalloidin imaging, high content; inhibition, % at 2 µM; 91,000 compounds, 0.18% hits; AID 836;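 active = inhibition above the batch mean plus 3 SD and confirmed as a hit by visual image inspection, cut at about 30% in these data, passing the limit was not always enough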
HUVEC inhibit: blocks proliferation of human endothelial cells. 86,000 compounds, 1.1% hits. HUVEC proliferation, CellTiter-Glo luminescence, 72 h; hits give low values. viability, % at 10 µM (by protocol);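 active = viability at or below 30%; inactive = viability above 30%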;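 also: 100% = median luminescence of DMSO-only cell control wells on each plate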
H69AR inhibit: blocks growth of human H69AR lung tumor cells | H69AR lung tumor viability, ATP luminescence, 72 h; hits give low values | viability, % at 10 µM | 85,000 compounds, 6% hits | AID 598;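 active = viability at or below 40%; inactive = viability above 40%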;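 also: multidrug resistant small cell line overexpressing MRP-1 efflux transporter; 100% = mean luminescence of untreated control wells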
Lung fibro prol: blocks proliferation of human lung fibroblasts. LL 47 human lung fibroblast viability, ATP luminescence; hits give low values. viability, % at 10 µM. 85,000 compounds, 1.1% hits;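 active = viability at or below 50% in the single dose screen; inactive = viability above 50%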;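 also: compound exposure lasted 72 h before the ATP readout; 100% = median luminescence of untreated cell-only wells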
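Material: human LL 47 lung fibroblast cells; quantity: 1,150 cells/well; medium: IMEM plus 15% FBS; doses: 0.1% DMSO in all compound wells; timing: overnight attachment after seeding, then 72 h compound exposure at 37 °C; detection: CellTiter-Glo luminescence; measure: % viability of median cell-only signal; controls: cell-only wells, no compound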
Jurkat tox 60K: cytotoxic compounds reducing Jurkat cell viability. 56,000 compounds, 1.2% hits. AID 463. inhibition, % at 4 µM. Jurkat E6.1 viability, ATP luminescence, 48 h;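 active = inhibition above the mean inhibition of all tested compounds plus 3 SD, cut at about 28% in these data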
Pyk2 oligo antag: Pyk2 (human) oligomerization antagonism; Q14289; Q293 cells, Pyk2 FERM NanoBiT luminescence; hits give low values; z-score (the deposit names both 25 µM and 10 µM); 99,000 compounds, 0.83% hits; AID 1347419;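 active = Z-score of -3 or lower, scaled per plate to the spread of control and sample wells; inactive = z-score above -3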;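 also: negative z-score means lost luminescence so less FERM oligomerization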
The depositor's hits bear a star; x = no result given.

SMILES	cytoskel mod	HUVEC inhibit	H69AR inhibit	Lung fibro prol	Jurkat tox 60K	Pyk2 oligo antag
CCSc1nc(-c2ccco2)ccc1C#N	-21.4	87.4	77.6	91.0	7.2	0.59
O=C(Nc1ccc(Cl)cc1)NC1CCCCC1Cc1ccco1 (centres undefined)	-5.5	61.2	6.6*	96.0	x	-2.09
CCn1nnc(-c2ccccc2NS(=O)(=O)c2ccc(C(=O)OC)cc2)n1	-3.8	85.9	16.9*	103.9	22.0	-0.18
CCOC(=O)c1c(C)[nH]c(C(=O)OCC(=O)NC2CCS(=O)(=O)C2)c1C (centres undefined)	-21.9	91.6	82.2	100.7	x	0.27
Cc1c(CN(C)C)c2c(n1Cc1ccccc1)C(=O)c1ccc(Br)cc1-2	x	22.4*	5.5*	45.9*	x	-0.56
O=S(=O)(c1ccc(Cl)c(Cl)c1)c1snnc1-c1ccccc1	4.7	3.6*	-0.2*	4.8*	x	-0.43
Cc1occc1C(=O)Nc1sc2c(c1C(N)=O)CCC(C(C)(C)C)C2 (centres undefined)	-0.3	86.0	82.0	93.1	x	0.53
O=C(NCc1ccccc1)c1c[nH]c2ccc(S(=O)(=O)Nc3ccc4c(c3)OCCO4)cc2c1=O	-16.3	75.0	95.3	95.3	7.4	-1.01
CC1CCc2cc(F)ccc2N1C(=O)CSc1nnc2c3ccccc3n(C)c2n1 (centres undefined)	-18.1	x	x	x	x	-2.16
COc1ccccc1N1CCN(C(c2cccs2)c2nnnn2C2CCCC2)CC1 (centres undefined)	1.3	92.4	76.8	100.2	12.9	-1.49
O=C(N1CCCC1)N1CCN(c2ncnc3c(-c4ccc(Cl)cc4)nsc23)CC1	x	97.6	89.4	94.0	-0.9	x
Cc1ccc(Cn2c(=O)c3c(nc4n3CCCN4Cc3ccccc3)n(C)c2=O)cc1	46.8	89.0	61.1	95.0	0.5	-0.17
N#Cc1nc(COc2ccccc2)oc1NCCCn1ccnc1	-15.1	87.1	97.9	106.7	6.0	-0.95
Cc1ccc(Cl)cc1N1CCN(C(=O)c2cn(C)c(=O)c3c2c2ccccc2n3C)CC1	-6.5	33.3	3.4*	55.4	12.7	-0.27
C=CCn1c(COc2ccc(Cl)cc2)nnc1SCC(=O)N/N=C/c1cccc(O)c1	65.6*	x	x	x	x	-0.76
COc1ccc(NC(=O)CSc2nnc(CNC(=O)COc3ccc(Cl)cc3)o2)c(OC)c1	-16.2	93.3	107.3	44.4*	1.5	0.12
Cc1cc(/C=N/n2cnnc2)c(C)n1-c1ccc(OCc2ccc(F)cc2)cc1	-0.9	54.9	18.6*	74.7	44.8*	-0.8
O=c1c2c3nc4ccccc4nc3n(/N=C/c3cccs3)c2ncn1-c1ccccc1	x	84.1	29.7*	105.3	1.2	x
CC(Sc1ccc2ccccc2n1)C(=O)O (centres undefined)	13.1	101.9	97.2	93.4	x	0.43
Cc1cccc(-n2c(SCc3cc(=O)n4c(C)cccc4n3)nc3[nH]ncc3c2=O)c1	-2.1	94.3	58.1	78.1	x	x
CCn1nc(C)c(NS(=O)(=O)c2ccccc2)c1C	18.2	101.6	68.9	105.5	x	0.74
Clc1ccc(-c2cn3c(n2)-c2ccccc2C3)cc1Cl	x	x	x	x	x	-0.41
N=c1nc(N)nc2n1NC(c1ccc(F)cc1)=CS2	-16.1	29.8*	93.1	90.7	x	-0.51
CCCNC(=O)CN1C(=O)NC2(CCCc3cc(OC)ccc32)C1=O (centres undefined)	2.7	x	x	x	x	0.3
COCCn1cnc2c(c1=O)c1nc3ccccc3nc1n2/N=C/c1cccc(OC)c1OC	x	67.4	38.8*	95.7	-6.7	x
SMILES	cytoskel mod	HUVEC inhibit	H69AR inhibit	Lung fibro prol	Jurkat tox 60K	Pyk2 oligo antag
CC(=O)CCS(=O)(=O)c1ccc(NC(C)=O)cc1	-9.4	97.1	0.2*	93.3	x	0.13
Cn1c(CCN2CCCCC2)nc2cc(NS(=O)(=O)c3ccc(F)cc3)ccc21	x	106.7	21.8*	94.5	-4.4	0.57
c1ccc(C2C3=C(CCCC3)Nc3ncnn32)cc1 (centres undefined)	-3.3	96.0	90.3	104.9	-2.0	-0.47
CCCCN1C(=O)C(O)(CC(=O)c2ccccc2OC)c2ccccc21 (centres undefined)	x	99.6	92.0	99.7	6.8	x
C=CCNC(=O)CSc1nc2cc(C(=O)OCC)ccc2n1CC	10.0	80.3	26.1*	90.5	x	0.38
Cc1conc1NC(c1cccs1)c1ccc2cccnc2c1O (centres undefined)	-1.4	23.7*	19.1*	3.1*	29.8*	x
CC(=O)NC(CCS(C)(=O)=O)C(=O)Nc1cccc(C(C)=O)c1 (centres undefined)	-3.8	100.6	104.5	103.8	5.6	0.73
CCOC(=O)/C(=N\Nc1ccc(Cl)cc1)c1csc(Nc2ccccc2)n1	-33.6	x	x	x	x	0.82
COc1ccc(CCn2c(-c3ccco3)nc3ccccc3c2=O)cc1OC	-1.5	67.8	38.6*	105.1	8.7	0.01
COCCn1c(=O)c2c3c(sc2n(CC(N)=O)c1=O)CCCC3	0.8	101.1	97.1	95.4	11.0	x
Cn1c(-c2ccccc2)cc2c3no[n+]([O-])c3ccc21	11.2	13.6*	19.1*	26.3*	78.0*	-1.13
COCCNC(=O)c1ccc(CN2CCOCC2)cc1	-2.3	96.4	89.6	105.0	x	-0.27
CC(=O)C1=C(O)C(=O)N(c2ccc(C)cc2)C1c1ccccn1 (centres undefined)	-26.8	98.8	108.5	97.3	x	-0.63
COc1ccc(-c2nnc3n2N=C(c2ccccc2)CS3)cc1OC	x	31.9	53.5	14.8*	-4.3	x
Clc1ccc(-c2ccc(-c3nn4c(-c5ccco5)nnc4s3)o2)cc1	2.8	83.4	26.3*	89.3	-1.4	0.9
COc1ccc(CNC(=O)c2c(O)c3ccccc3n(C)c2=O)cc1OC	28.7	89.9	70.5	85.8	-1.8	-0.15
CC(C)(C)C(=O)CNS(=O)(=O)c1ccc(S(=O)(=O)NC2CCCC2)cc1	-22.5	99.5	89.1	99.7	2.3	0.71
CCOc1cc(/C=N/NC(=O)Cn2nc([N+](=O)[O-])cc2C)cc(Br)c1OCc1ccccc1F	16.6	29.7*	8.3*	50.8	x	0.44
Cc1ccc(NC(=O)Cc2nnc(SCC(=O)c3ccc(Br)cc3)n2C)cc1	-3.9	102.9	100.4	102.7	x	-0.28
O=C(O)CCC(=O)NCc1ccc(F)cc1	6.1	90.6	91.9	109.6	x	0.97
CCN(c1ccccc1)S(=O)(=O)c1ccc(N)c(OC)c1	-44.8	54.6	17.1*	72.4	x	0.03
CCCCC(=O)NC(Nc1ccc(C)cn1)(C(=O)OCC)C(F)(F)F (centres undefined)	-0.1	105.9	97.3	99.9	x	0.51
C=CCn1c(=O)c2c3c(sc2n2c(Nc4ccc(C(=O)OCC)cc4)nnc12)CCCC3	6.0	86.1	38.7*	103.7	x	-0.17
CCOc1ccc(-c2nnc(NC(=O)c3ccc(OCC(C)C)c(OC)c3)o2)cc1	-16.7	19.4*	29.0*	54.3	1.4	-0.14
COc1ccc(-c2nc3oc4cc(OC)ccc4c(=O)c3c(=O)n2Cc2ccco2)cc1	-11.4	102.2	3.8*	100.2	0.4	-2.73
